From ChEMBL document CHEMBL4118273, “Design, Synthesis, and Biological Evaluation of Pyrimido[4,5- d]pyrimidine-2,4(1 H,3 H)-diones as Potent and Selective Epidermal Growth Factor Receptor (EGFR) Inhibitors against L858R/T790M Resistance Mutation” (J Med Chem, 2018)
In brackets after ≈: the same amount, converted by molar mass.

Key:
NCI-H1975 = test: Antiproliferative activity against human NCI-H1975 cells harboring EGFR L858R/T790M double mutant after 72 hrs by SRB assay; format: functional, cell-based; details: NCI-H1975, 72 h
How it was run: (§1)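 Cell growth inhibition measured by sulforhodamine B colorimetric assay in H1975 (EGFR L858R/T790M) and A431 (overexpressed wild-type EGFR) cells; IC50 values are means ± SD of at least three independent determinations. Selectivity is taken as the A431:H1975 IC50 ratio.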

A-431 = test: Cytotoxicity against human A431 cells harboring wild type EGFR assessed as reduction in cell viability after 72 hrs by SRB assay; format: cell-based; details: A-431, 72 h; how it was run: as §1
Homo sapiens [1] = species on record: Homo sapiens; test: Selectivity ratio of IC50 for recombinant human GST-tagged EGFR (668 to 1210 residues) expressed in baculovirus expression system to IC50 for recombinant human GST-tagged EGFR L858R/T790M double mutant expressed in baculovirus expression system
How it was run: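 ELISA-based EGFR tyrosine kinase assay run on wild-type and L858R/T790M enzymes. IC50 values come from at least three independent determinations, reported as means ± SD. Selectivity is the wild-type IC50 divided by the L858R/T790M IC50.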

[2] = target: Epidermal growth factor receptor (Homo sapiens, UniProt P00533, L858R/T790M); test: Inhibition of recombinant human GST-tagged EGFR L858R/T790M double mutant expressed in baculovirus expression system using Poly(Glu,Tyr)4:1 as substrate after 1 hr by ELISA
Chain of Epidermal growth factor receptor (Homo sapiens, UniProt P00533, L858R/T790M) (P00533 25-1210 T790M/L858R limits assumed): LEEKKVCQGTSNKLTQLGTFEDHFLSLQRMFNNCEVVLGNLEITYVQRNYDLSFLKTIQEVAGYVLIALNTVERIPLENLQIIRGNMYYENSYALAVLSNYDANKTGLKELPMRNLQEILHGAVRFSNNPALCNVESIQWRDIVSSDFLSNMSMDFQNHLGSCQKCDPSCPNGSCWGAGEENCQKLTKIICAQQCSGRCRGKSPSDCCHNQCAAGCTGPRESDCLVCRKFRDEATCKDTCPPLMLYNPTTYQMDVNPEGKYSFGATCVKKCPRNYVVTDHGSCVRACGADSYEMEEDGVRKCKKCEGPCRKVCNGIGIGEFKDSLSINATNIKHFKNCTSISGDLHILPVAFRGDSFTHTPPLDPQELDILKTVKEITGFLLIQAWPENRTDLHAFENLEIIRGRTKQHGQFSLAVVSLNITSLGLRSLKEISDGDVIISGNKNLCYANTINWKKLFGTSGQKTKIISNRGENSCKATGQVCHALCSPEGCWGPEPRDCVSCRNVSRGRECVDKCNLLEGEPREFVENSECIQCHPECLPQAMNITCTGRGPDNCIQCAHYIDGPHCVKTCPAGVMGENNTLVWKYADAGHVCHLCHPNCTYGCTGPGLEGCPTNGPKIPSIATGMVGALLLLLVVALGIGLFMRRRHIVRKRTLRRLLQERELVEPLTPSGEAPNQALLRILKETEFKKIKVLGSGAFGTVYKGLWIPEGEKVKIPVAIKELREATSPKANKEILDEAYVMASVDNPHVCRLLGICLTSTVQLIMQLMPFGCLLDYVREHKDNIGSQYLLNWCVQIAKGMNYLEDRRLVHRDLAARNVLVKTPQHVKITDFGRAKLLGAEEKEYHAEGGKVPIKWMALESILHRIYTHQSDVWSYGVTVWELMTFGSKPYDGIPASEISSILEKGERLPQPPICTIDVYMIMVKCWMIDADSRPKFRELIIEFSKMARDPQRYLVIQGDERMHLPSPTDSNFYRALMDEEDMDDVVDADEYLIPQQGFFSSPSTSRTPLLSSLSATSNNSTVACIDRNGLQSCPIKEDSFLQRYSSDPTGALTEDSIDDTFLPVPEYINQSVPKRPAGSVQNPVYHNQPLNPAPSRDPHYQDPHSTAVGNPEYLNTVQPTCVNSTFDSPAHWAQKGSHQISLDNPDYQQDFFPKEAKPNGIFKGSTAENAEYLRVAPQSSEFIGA

[3] = target: Epidermal growth factor receptor (Homo sapiens, UniProt P00533); test: Inhibition of recombinant human GST-tagged EGFR (668 to 1210 residues) expressed in baculovirus expression system using Poly(Glu,Tyr)4:1 as substrate after 1 hr by ELISA
Chain of Epidermal growth factor receptor (Homo sapiens, UniProt P00533) (P00533 whole entry, the tested form may be a part): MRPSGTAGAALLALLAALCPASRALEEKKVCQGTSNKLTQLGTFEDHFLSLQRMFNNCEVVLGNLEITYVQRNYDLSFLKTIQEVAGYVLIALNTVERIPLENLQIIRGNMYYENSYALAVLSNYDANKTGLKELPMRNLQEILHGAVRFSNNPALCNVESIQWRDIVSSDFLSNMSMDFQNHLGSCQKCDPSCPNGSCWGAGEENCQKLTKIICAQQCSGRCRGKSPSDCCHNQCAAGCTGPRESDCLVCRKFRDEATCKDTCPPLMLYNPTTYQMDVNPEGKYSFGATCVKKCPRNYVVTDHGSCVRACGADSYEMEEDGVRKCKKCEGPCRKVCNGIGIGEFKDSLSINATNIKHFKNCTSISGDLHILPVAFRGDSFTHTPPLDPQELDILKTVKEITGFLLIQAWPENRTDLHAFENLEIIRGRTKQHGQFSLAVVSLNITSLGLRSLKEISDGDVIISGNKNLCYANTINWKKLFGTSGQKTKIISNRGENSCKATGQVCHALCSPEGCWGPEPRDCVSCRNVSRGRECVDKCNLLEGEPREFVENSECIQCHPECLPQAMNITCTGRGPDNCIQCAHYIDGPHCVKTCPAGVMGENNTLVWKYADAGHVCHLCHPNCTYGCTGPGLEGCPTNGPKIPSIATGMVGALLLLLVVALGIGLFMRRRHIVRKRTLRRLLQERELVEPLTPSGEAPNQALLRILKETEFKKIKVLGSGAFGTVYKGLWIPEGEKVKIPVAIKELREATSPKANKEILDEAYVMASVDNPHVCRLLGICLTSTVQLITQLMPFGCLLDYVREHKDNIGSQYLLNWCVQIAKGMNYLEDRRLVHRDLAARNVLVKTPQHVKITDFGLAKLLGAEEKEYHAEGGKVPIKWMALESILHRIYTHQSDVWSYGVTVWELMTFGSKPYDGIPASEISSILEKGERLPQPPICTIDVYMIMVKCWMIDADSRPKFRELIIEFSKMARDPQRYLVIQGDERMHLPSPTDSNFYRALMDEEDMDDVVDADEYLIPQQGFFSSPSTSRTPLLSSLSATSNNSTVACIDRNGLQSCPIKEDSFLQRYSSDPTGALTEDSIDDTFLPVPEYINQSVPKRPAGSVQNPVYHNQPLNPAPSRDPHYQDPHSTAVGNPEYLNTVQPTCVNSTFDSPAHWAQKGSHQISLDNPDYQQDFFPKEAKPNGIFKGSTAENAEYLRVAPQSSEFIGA

[4] = Aqueous solubility in pH 7.4 PBS buffer by UV-Visible spectrophotometric method; format: physicochemical
How it was run: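 Solubility determined in 0.1 M PBS, pH 7.4, by UV-visible spectrophotometry.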

Homo sapiens [5] = species on record: Homo sapiens; test: Selectivity index, ratio of IC50 for human A431 cells harboring wild type EGFR to IC50 for human NCI-H1975 cells harboring EGFR L858R/T790M double mutant; how it was run: as §1

| Structure (SMILES) | IC50 (NCI-H1975) [nM] | IC50 (A-431) [nM] | Ratio IC50 (Homo sapiens [1]) | IC50 [2] [nM] | IC50 [3] [nM] | solubility [4] [µg/mL] | Ratio IC50 (Homo sapiens [5]) |
| --- | --- | --- | --- | --- | --- | --- | --- |
| C=CC(=O)Nc1cccc(-n2c(=O)n(C(C)C)c(=O)c3cnc(Nc4ccc(N(C)CCN(C)C)cc4OC)nc32)c1 | 138 | 1950 | 7.6 | 16 | 121 | 1050 (≈ 1840 µM) | 14 |
| C=CC(=O)Nc1cccc(-n2c(=O)n(C)c(=O)c3cnc(Nc4ccc(N5CCC(N(C)C)CC5)cc4OC)nc32)c1 | 230 | 3890 | – | – | – | 531 (≈ 931 µM) | – |
| C=CC(=O)Nc1cccc(-n2c(=O)n(C(C)C)c(=O)c3cnc(Nc4ccc(N5CCN(C)CC5)c(OC)c4)nc32)c1 | 37 | 1050 | 18 | 6.8 | 119 | 309 (≈ 541 µM) | 28 |
| C=CC(=O)Nc1cccc(-n2c(=O)n(CCC)c(=O)c3cnc(Nc4ccc(N5CCC(N(C)C)CC5)cc4OC)nc32)c1 | 60 | 4130 | 33 | 0.4 | 13 | 184 (≈ 307 µM) | 69 |
| C=CC(=O)Nc1cccc(-n2c(=O)n(CC)c(=O)c3cnc(Nc4ccc(N5CCC(N(C)C)CC5)cc4OC)nc32)c1 | 175 | > 10000 | 44 | 2.5 | 111 | 229 (≈ 392 µM) | – |
| C=CC(=O)Nc1cccc(-n2c(=O)n(C)c(=O)c3cnc(Nc4ccc(N5CCN(C(C)=O)CC5)cc4OC)nc32)c1 | > 10000 | > 10000 | 3.9 | 46 | 180 | < 10 | – |
| C=CC(=O)Nc1cccc(-n2c(=O)n(C)c(=O)c3cnc(Nc4ccccc4)nc32)c1 | 9260 | > 10000 | 1.2 | 68 | 82 | < 10 | – |
| C=CC(=O)Nc1cccc(-n2c(=O)n(Cc3ccccc3)c(=O)c3cnc(Nc4ccc(N5CCC(N(C)C)CC5)cc4OC)nc32)c1 | 278 | 3300 | 0.6 | 1.9 | 1.2 | 137 (≈ 212 µM) | 12 |
| C=CC(=O)Nc1cccc(-n2c(=O)n(CCCc3ccccc3)c(=O)c3cnc(Nc4ccc(N5CCC(N(C)C)CC5)cc4OC)nc32)c1 | 358 | 1460 | 2.7 | 1.4 | 3.8 | 104 (≈ 154 µM) | 4.1 |
| C=CC(=O)Nc1cccc(-n2c(=O)n(C(C)C)c(=O)c3cnc(Nc4ccc(OCCN(C)C)cc4OC)nc32)c1 | 99 | 3600 | 2 | 115 | 227 | 647 (≈ 1160 µM) | 36 |
| C=CC(=O)Nc1cccc(-n2c(=O)n(C)c(=O)c3cnc(Nc4ccc(N5CCOCC5)cc4OC)nc32)c1 | > 10000 | > 10000 | 4.9 | 70 | 341 | 61 (≈ 115 µM) | – |
| C=CC(=O)Nc1cccc(-n2c(=O)n(C(C)C)c(=O)c3cnc(Nc4ccc(N5CCC(N6CCN(C)CC6)CC5)cc4OC)nc32)c1 | 154 | 1380 | 17 | 14 | 240 | 121 (≈ 185 µM) | 9 |
| C=CC(=O)Nc1cccc(-n2c(=O)n(CCc3ccccc3)c(=O)c3cnc(Nc4ccc(N5CCC(N(C)C)CC5)cc4OC)nc32)c1 | 189 | 2040 | 0.7 | 1 | 0.7 | 99 (≈ 150 µM) | 11 |
| C=CC(=O)Nc1cccc(-n2c(=O)n(C(C)C)c(=O)c3cnc(Nc4ccc(N5CCN(C)CC5)c(C)c4)nc32)c1 | 24 | 954 | 34 | 1 | 34 | 280 (≈ 505 µM) | 40 |
| C=CC(=O)Nc1cccc(Nc2nc(Nc3ccc(N4CCN(C(C)=O)CC4)cc3OC)ncc2C(F)(F)F)c1 [ROCILETINIB] | 31 | 641 | – | – | – | – | – |
| C=CC(=O)Nc1cccc(-n2c(=O)n(C)c(=O)c3cnc(Nc4ccc(N5CCSCC5)cc4OC)nc32)c1 | 573 | 8370 | 3.5 | 91 | 314 | 45 (≈ 82.5 µM) | 15 |
| C=CC(=O)Nc1cccc(-n2c(=O)n(C(C)C)c(=O)c3cnc(Nc4ccc(N5CCC(N(C)C)CC5)cc4OC)nc32)c1 | 50 | > 10000 | 25 | 0.8 | 20 | 176 (≈ 294 µM) | – |
